The source of these data is article PMC2849726 (Journal of medicinal chemistry, 2010).

For experiment [1], the system named is SK-BR-3 (estrogen receptor negative, HER2 over-expressing luminal-like breast cancer). The experiment is described as follows: Cell growth inhibition assay. It is filed as cell-based, human. The method, boiled down:
(§1)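 Cells were grown in RPMI-1640 with 10% FBS and antibiotics at 37 °C in 5% CO2. Freshly trypsinized cells were seeded and test compound added from DMSO-diluted stock, then incubated 72 h after attachment. Cells were fixed with 10% TCA and stained 10 min with 0.4% SRB in 1% HOAc. Bound dye was dissolved in 10 mM trizma base and A515 read. ED50 is the concentration giving 50% reduction in net protein increase versus control, averaged over at least three independent determinations.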

Experiment [2] deals with ZR-75-1 (estrogen receptor positive, HER2 over-expressing luminal-like breast cancer). The experiment can be described thus: Cell growth inhibition assay. The note with it: for IC50: Homo sapiens, ZR-75-1, read-out: IC50 against the ZR-75-1 cell lines. The experiment is classed as cell-based, human. An outline of the steps:
as §1

Experiment [3] concerns MCF-7 (estrogen receptor positive luminal-like breast cancer). The experiment can be described thus: Cell growth inhibition assay. It is filed as cell-based, human. An outline of the steps:
as §1

The test system of the next experiment is ZR-75-1 xenograft. The experiment is described as follows: Antitumor activity in vivo, ZR-75-1 xenograft. Set-up: species or system SCID mice. The note with it: 10 mg/kg i.p. qod to end. An outline of the steps: (§2)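 Human tumour cells were grown in RPMI 1640 with 10% heat-inactivated FBS, 2 mM glutamine and antibiotics, harvested in log phase and resuspended in PBS at 5 × 10^7 cells/mL. 1 × 10^7 cells were given s.c. in the right flank. Test compound was dosed i.p. at 10 mg/kg qod to end in 4% benzyl alcohol/6% cremophor/90% D5W. Controls were vehicle i.p. qod and paclitaxel 20 mg/kg i.p. q4d × 5. Caliper tumour volume = w²×l/2. %TGD was calculated from mean time to endpoint, with logrank P ≤ 0.05. At least five animals per group.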

A further experiment concerns PC-3 xenograft. The experiment is described as follows: Antitumor activity in vivo, PC-3 xenograft. Also on record: species or system SCID mice. The note with it: 10 mg/kg i.p. qod to end. An outline of the steps:
as §2

For another experiment, the system named is MDA-MB-231 xenograft. The experiment can be described thus: Antitumor activity in vivo, MDA-MB-231 xenograft. Also on record: species or system SCID mice. As to conditions: 10 mg/kg i.p. qod to end. The method, boiled down:
as §2

For another experiment, the target named is CK2α1 (Homo sapiens, UniProt P68400). The experiment is described as follows: Kinases inhibition assay, CK2α1. The experiment is classed as biochemical. As to conditions: preliminary, Table 3 in supporting information.
Chain of CK2α1 (P68400 whole entry): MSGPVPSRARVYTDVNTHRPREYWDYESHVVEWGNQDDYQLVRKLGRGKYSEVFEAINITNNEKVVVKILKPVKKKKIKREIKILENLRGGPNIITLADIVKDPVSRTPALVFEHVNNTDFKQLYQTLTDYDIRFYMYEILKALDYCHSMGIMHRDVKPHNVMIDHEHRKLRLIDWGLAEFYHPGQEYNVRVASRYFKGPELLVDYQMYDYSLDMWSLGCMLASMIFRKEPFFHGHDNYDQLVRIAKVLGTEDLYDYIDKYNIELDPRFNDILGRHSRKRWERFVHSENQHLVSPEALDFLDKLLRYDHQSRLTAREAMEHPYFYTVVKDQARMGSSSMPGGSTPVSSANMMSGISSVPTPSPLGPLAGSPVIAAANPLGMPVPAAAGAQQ
Another experiment addresses ABL (Homo sapiens, UniProt P00519). The experiment can be described thus: Kinases inhibition assay, ABL. The experiment is classed as biochemical. As to conditions: preliminary, Table 3 in supporting information.
The target in another experiment is AKT1 (Homo sapiens, UniProt P31749). The experiment is described as follows: Kinases inhibition assay, AKT1. The experiment is classed as biochemical. The note with it: preliminary, Table 3 in supporting information.
Chain of AKT1 (P31749 whole entry, species assumed): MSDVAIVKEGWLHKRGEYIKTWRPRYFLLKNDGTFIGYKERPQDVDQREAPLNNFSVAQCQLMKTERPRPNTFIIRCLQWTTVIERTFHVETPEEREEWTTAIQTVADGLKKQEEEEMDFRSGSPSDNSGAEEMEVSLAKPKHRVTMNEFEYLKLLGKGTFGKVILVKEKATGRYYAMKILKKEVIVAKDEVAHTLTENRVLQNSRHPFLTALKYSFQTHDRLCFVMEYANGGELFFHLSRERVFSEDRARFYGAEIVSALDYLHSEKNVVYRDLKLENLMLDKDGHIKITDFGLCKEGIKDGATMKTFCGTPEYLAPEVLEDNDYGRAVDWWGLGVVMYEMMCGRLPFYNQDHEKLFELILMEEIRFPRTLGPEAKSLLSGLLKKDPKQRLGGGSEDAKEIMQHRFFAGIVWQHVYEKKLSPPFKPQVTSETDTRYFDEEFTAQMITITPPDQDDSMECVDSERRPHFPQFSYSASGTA
Experiment [4] concerns human breast cancer cell lines. The experiment is described as follows: Cell line panel. It is filed as cell-based. As to conditions: total 29 cell lines, unpublished data.
For experiment [5], the system named is mammary gland side branching. The experiment can be described thus: Preliminary in vivo evaluation, mammary gland side branching. As to conditions: BRCA1/p53 and wild-type mice, unpublished data.
Experiment [6] concerns MCF-7 (estrogen receptor positive luminal-like breast cancer). As to conditions: cited from earlier work.
Experiment [7] deals with SK-BR-3 (estrogen receptor negative, HER2 over-expressing luminal-like breast cancer). The note with it: cited from earlier work.
In experiment [8] the test system is ER+ and HER2++ breast cancer cells. As to conditions: more selective than TAM; cited from earlier work.

SMILES strings stand for the structures. ≈ marks a conversion by molar mass, not a printed value. Entries after “also recorded” stand apart in the source; their conditions may differ.

Chain of ABL (P00519 whole entry, species assumed): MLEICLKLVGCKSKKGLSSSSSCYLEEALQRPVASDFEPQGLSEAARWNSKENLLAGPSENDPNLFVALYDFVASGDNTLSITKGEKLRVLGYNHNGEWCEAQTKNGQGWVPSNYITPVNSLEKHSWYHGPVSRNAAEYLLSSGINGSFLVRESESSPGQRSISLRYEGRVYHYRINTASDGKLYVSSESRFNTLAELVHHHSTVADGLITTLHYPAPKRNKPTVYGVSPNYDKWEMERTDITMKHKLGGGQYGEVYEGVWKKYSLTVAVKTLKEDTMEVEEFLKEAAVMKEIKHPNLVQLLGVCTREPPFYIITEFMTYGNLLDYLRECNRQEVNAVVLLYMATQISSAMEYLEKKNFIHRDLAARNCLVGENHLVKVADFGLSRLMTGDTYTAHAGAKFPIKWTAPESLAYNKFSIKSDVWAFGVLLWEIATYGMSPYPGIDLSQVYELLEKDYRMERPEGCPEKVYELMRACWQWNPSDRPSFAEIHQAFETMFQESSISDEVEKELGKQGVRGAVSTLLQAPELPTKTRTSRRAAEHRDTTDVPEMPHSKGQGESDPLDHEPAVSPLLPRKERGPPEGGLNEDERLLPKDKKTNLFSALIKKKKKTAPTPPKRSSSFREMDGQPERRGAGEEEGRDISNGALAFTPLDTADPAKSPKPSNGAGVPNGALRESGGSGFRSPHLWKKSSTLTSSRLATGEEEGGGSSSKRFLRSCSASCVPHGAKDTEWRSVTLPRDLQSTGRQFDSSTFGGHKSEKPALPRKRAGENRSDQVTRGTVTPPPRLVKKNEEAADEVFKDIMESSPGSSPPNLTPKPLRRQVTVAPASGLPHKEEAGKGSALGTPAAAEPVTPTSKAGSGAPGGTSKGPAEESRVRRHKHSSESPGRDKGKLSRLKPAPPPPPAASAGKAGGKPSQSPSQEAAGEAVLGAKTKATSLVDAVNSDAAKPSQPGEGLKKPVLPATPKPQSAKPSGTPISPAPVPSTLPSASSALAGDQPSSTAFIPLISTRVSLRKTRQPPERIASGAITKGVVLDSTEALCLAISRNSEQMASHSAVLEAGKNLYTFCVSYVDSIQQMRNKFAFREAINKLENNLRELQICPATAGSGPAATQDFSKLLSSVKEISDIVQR

For the compound `Cc1coc2c1c(=O)oc1c3cccc(C(C)Br)c3ccc21` (stereo not drawn) [Compound 24, 6-(1-Bromoethyl)-1-methyl-11H-benzo[h]furo[3,2-c]chromen-11-one], in experiment [1], the “potency relative to 1 against SK-BR-3” value is “two- to three-fold more potent than 1”. In addition, the “potency relative to 1 against ZR-75-1” value in experiment [2] was “two- to three-fold more potent than 1”.

Consider `CCc1cccc2c1ccc1c3oc(C)cc3c(=O)oc21` [Compound 51, 6-Ethyl-2-methyl-11H-benzo[h]furo[3,2-c]chromen-11-one], for which the “activity against MCF-7 (in words)” value in [3] is “completely inactive”.

In the case of `Cc1ccc2c(=O)oc3c4ccccc4ccc3c2c1` [Compound 58, 9-Methyl-6H-dibenzo[c,h]chromen-6-one], the “anti-breast cancer activity (in words)” value in experiment [1] (only SK-BR-3 tested) is “inactive”.

Turning to `COc1cccc2c1ccc1c3occ(C)c3c(=O)oc21` [Compound 21, 6-Methoxy-1-methyl-11H-benzo[h]furo[3,2-c]chromen-11-one], the ZR-75-1/MCF-7 selectivity ratio in experiment [2] (more active against ZR-75-1 than MCF-7) was determined as 23 fold.

As usually defined, the IC50 is the concentration that inhibits the measured activity by half. Consider `CCCc1cccc2c1ccc1c3occ(C)c3c(=O)oc21` [Compound 20, 1-Methyl-6-propyl-11H-benzo[h]furo[3,2-c]chromen-11-one], for which the SK-BR-3/MCF-7 selectivity ratio result in [1] was “approximately 12 fold”. In [2], the ZR-75-1/SK-BR-3 selectivity ratio result is recorded as “threefold” and the half-inhibitory concentration (IC50) amounted to 0.2 µg/mL (≈ 0.684 µM).

Consider `CCc1cccc2c1ccc1c3occ(C)c3c(=O)oc21` [Compound 2], for which the “ZR-75-1 tumor xenograft growth (in words)” value in the experiment with ZR-75-1 xenograft is on record as “potent activity; also recorded: significant reduction in growth”. Further, the “effect on PC-3 xenograft (in words)” value in the experiment with PC-3 xenograft is given as “no effect”. Besides, the “effect on MDA-MB-231 xenograft (in words)” value in the experiment on MDA-MB-231 xenograft was “no effect”. The “suppression of CK2α1 (in words)” value on CK2α1 is recorded as “significantly suppressed”. In addition, the “suppression of ABL (in words)” value on ABL is “significantly suppressed”. Also, at AKT1, the “suppression of AKT1 (in words)” value was “significantly suppressed”. Moreover, in [4], the “share of human breast cancer cell lines against which effective” value was “approximately 40%”. Also, the “mammary gland side branching (in words)” value in [5] was “dramatically reduced”. Also, the “activity relative to 1 against MCF-7” value in experiment [6] was “about twice as active”. Further, in [7], the “activity relative to 1 against SK-BR-3” value is on record as “about twice as active”.

As to `Cc1coc2c1c(=O)oc1c3cccc(C(C)C)c3ccc21` [Compound 19, 6-Isopropyl-1-methyl-11H-benzo[h]furo[3,2-c]chromen-11-one], in experiment [2], the ZR-75-1/SK-BR-3 selectivity ratio result was “tenfold” and the IC50 was found to be 0.3 µg/mL (≈ 1.03 µM).

In the case of `Cc1cccc2c1ccc1c3occ(C)c3c(=O)oc21` [Compound 1, Neo-tanshinlactone], the “selectivity relative to TAM” value in experiment [8] is 20 fold.
